Results reported in PubChem BioAssay.
Records with an inconclusive call do not appear.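 How the source made its calls, unless noted: active means viability increase at or above a cutoff of the median across tested compounds plus 3 SD (cut at about 8.5% in these data, passing the limit was not always enough); inconclusive means some gains above the cutoff, reason not given; inactive means the rest.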

Key:
[1] = OD615 S. cerevisiae growth inhibition, permissive medium, pilot counter-assay, permissive growth control for S. cerevisiae lifespan shortening project (AID 705;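 active means growth inhibition above 25% in both replicates, a cutoff set 3 SD above the mean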); conditions: OD615, 24 h, at 10 µM, active compounds read high
How it was run: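 assay system = Saccharomyces cerevisiae strain carrying genetically modified DeaD replicative-lifespan system | technique = absorbance (optical density) at 615 nm | buffer or medium = permissive raffinose/galactose medium | timing = cells pre-grown 4 h, then 24 h compound exposure, 30 °C humidified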

[2] = Restrictive medium S. cerevisiae growth inhibition, OD615, pilot screen of yeast lifespan reduction project, restrictive growth control (AID 706;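 active means growth inhibition above a set limit, 3 SD over mean compound inhibition, in both replicates, cut at about 43% in these data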;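 further: modified DeaD lifespan yeast strain shifted to restrictive glucose medium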); conditions: OD615, 48 h, at 10 µM, active compounds read high
How it was run: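 System: modified S. cerevisiae. Buffer or medium: CSMM-D glucose medium. Incubation: 4 h pre-growth plus 48 h compound exposure, 30 °C. Detection: absorbance (optical density) measured at 615 nm.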

[3] = viability gain of MRP-1-high H69AR cells under doxorubicin, pilot screen, MRP-1 activator project, CellTiter-Glo, duplicate (AID 807); conditions: H69AR viability with doxorubicin, CellTiter-Glo luminescence; at 10 µM; active compounds read high;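 further: compound pretreatment 18-22 h then 72 h combined with doxorubicin; 0% = doxorubicin alone and 100% = vehicle without doxorubicin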
[4] = growth suppression of beta-catenin knockout HCT116, pilot screen, human colon tumor cells (AID 823;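 active means cell viability at or below a set limit in both duplicate runs, the limit being the all-compound median minus 4 SD, cut at about 23% in these data, passing the limit was not always enough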;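 further: 0% = wells killed by 20 µM Hyamine and 100% = untreated DMSO cell wells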); conditions: CellTiter-Glo, 60 h, at 10 µM, active compounds read low
[5] = growth suppression of PTEN-deleted HCT116, pilot screen, cell-based, HCT116 clonal line, CellTiter-Glo (AID 824;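 active means viability at or below 27.92% in each of two runs, the all-compound median minus 4 SD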;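 further: 0% = 20 µM Hyamine control and 100% = vehicle cell control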); conditions: 60 h, at 10 µM, active compounds read low
[6] = inhibitors of the yeast RAM network, pilot screen, dse1pr::URA3 reporter, 5-FOA selection (AID 869;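 active means inhibition over a set limit, the all-compound mean plus 3 SD, in both replicate runs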;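 further: 0% = DMSO wells with no growth and 100% = 10 µM 1-NA-PP1 with full growth; RAM network block rescues cells from 5-FOA so hits raise OD615 growth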); conditions: S. cerevisiae dse1pr::URA3 5-FOA growth, OD615, 2 d; at 10 µM; active compounds read high; strain carries analog-sensitive mutant Cbk1 kinase
[7] = RAM signaling pathway blockade in yeast – S. cerevisiae, Pdr1DBD-CYC8 efflux-inhibited sensitized strain, primary screen (AID 1298;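 active means RAM network inhibition above 8.4% in each of two replicates, 3 SD over the compound average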;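 further: 0% = DMSO untreated cells without growth and 100% = 10 µM 1-NA-PP1 full growth; higher means more yeast growth rescued from 5-FOA killing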); conditions: S. cerevisiae cbk1-as DSE1-URA3 strain, 5-FOA growth OD615, 2 d; at 50 µM; active compounds read high

CCc1ccccc1S(=O)(=O)Cc1ccc(C(=O)N2CCN(c3ccccn3)CC2)o1
inactive: growth inhibition [1] -8.76% | growth inhibition [2] -27% | viability increase [3] -3.28% | viability [4] 84.1% | viability [5] 78% | inhibition [6] 1.54% | RAM network inhibition [7] 2.4%

Cc1cc(Nc2ccc(C)c(Br)c2)n2nc(C)nc2n1
inactive: growth inhibition [1] -12.9% | growth inhibition [2] 10.4% | viability increase [3] -5% | viability [4] 92.1% | viability [5] 92.8% | RAM network inhibition [7] 3.87%

CC1CCN(C(=O)CSc2nnc(-c3ccco3)o2)CC1
inactive: growth inhibition [1] 0.09% | growth inhibition [2] 6.93% | viability increase [3] 0.32% | viability [4] 106% | viability [5] 102% | inhibition [6] 2.54% | RAM network inhibition [7] 1.64%

c1ccc(-c2nc(CSc3nnnn3-c3ccccc3)cs2)cc1
inactive: growth inhibition [1] -8.04% | growth inhibition [2] -0.095% | viability increase [3] -2.18% | viability [4] 99.5% | viability [5] 93.4% | RAM network inhibition [7] 7.98%

O=C(NC1CCCC1)C1c2ccccc2C(=O)N1CCCN1CCOCC1 (stereo unspecified)
inactive: growth inhibition [1] -2.13% | growth inhibition [2] -1.37% | viability increase [3] -1.72% | viability [4] 97.2% | viability [5] 98.4% | inhibition [6] 1.2% | RAM network inhibition [7] 1.51%

O=C(Nc1nc2c(s1)COc1ccccc1-2)c1cccs1
inactive: growth inhibition [1] 0.91% | growth inhibition [2] -0.5% | viability increase [3] -4.13% | viability [4] 72.2% | viability [5] 71% | inhibition [6] 1.43% | RAM network inhibition [7] 3.54%

COC(=O)c1c(C)nn(-c2ccccc2)c1N
inactive: growth inhibition [1] -12.5% | growth inhibition [2] -19.5% | viability increase [3] -1.39% | viability [4] 108% | viability [5] 98.5% | inhibition [6] 1.2% | RAM network inhibition [7] -0.37%

Cn1c(=O)[nH]c(=O)c2c1nc(Sc1ccccc1)n2CCc1ccccc1
inactive: growth inhibition [1] -4.23% | growth inhibition [2] -5.96% | viability increase [3] -5.18% | viability [4] 91.6% | viability [5] 69.2% | RAM network inhibition [7] 7.53%

Cc1cc(=S)cc(C)n1CCCn1ccnc1
inactive: growth inhibition [1] -1.13% | growth inhibition [2] -26.5% | viability increase [3] -0.81% | viability [4] 103% | viability [5] 99.7% | RAM network inhibition [7] 3.26%

O=C(O)c1ccc(NS(=O)(=O)c2cc(Cl)ccc2Cl)cc1
inactive: growth inhibition [1] -13.7% | growth inhibition [2] -25.1% | viability increase [3] -2.13% | viability [4] 97.8% | viability [5] 95.3% | inhibition [6] 1.72% | RAM network inhibition [7] 4.43%

O=C(CSc1nnc(Cn2c(=O)sc3ccccc32)n1-c1ccccc1)N1CCCC1
inactive: growth inhibition [1] -8.58% | growth inhibition [2] -14.4% | viability increase [3] -1.4% | viability [4] 97.1% | viability [5] 97% | RAM network inhibition [7] 2.12%

CC(C)OCCCNC(=O)c1ccc2c(c1)ncn2C1CCCC1
inactive: growth inhibition [1] -12.5% | growth inhibition [2] -6.74% | viability increase [3] -2.69% | viability [4] 102% | viability [5] 97.5% | inhibition [6] 1.38% | RAM network inhibition [7] 1.62%

O=C(/C=N/O)Nc1ccccc1C(=O)O
inactive: growth inhibition [1] -14.8% | growth inhibition [2] -16.7% | viability increase [3] -2.95% | viability [4] 97.1% | viability [5] 98.5% | inhibition [6] 2.12% | RAM network inhibition [7] 4.14%

CCOc1ccc(C2N(c3ccc(F)cc3)C(=O)C3CCCN32)cc1 (stereo unspecified)
inactive: growth inhibition [1] -6.9% | growth inhibition [2] -2.44% | viability increase [3] -0.91% | viability [4] 94.3% | viability [5] 91.2% | inhibition [6] 2.38% | RAM network inhibition [7] 4.43%

O=C1CCCC(O)=C1C1C2=C(CCCC2=O)Oc2ccccc21 (stereo unspecified)
inactive: growth inhibition [1] -12.6% | growth inhibition [2] -10.5% | viability increase [3] -5.35% | viability [4] 91.6% | viability [5] 90.1% | inhibition [6] 2.33% | RAM network inhibition [7] 3.55%

O=C(CN1CCOc2ccccc21)NCc1ccccc1
inactive: growth inhibition [1] -29.7% | growth inhibition [2] 4.34% | viability increase [3] -6.69% | viability [4] 98.2% | viability [5] 86% | inhibition [6] 0.395% | RAM network inhibition [7] 2.11%

CCOC(=O)c1c(C)c(C(=O)O)n(C)c1C
inactive: growth inhibition [1] -12.4% | growth inhibition [2] -19.7% | viability increase [3] 0.64% | viability [4] 99.5% | viability [5] 94.6% | inhibition [6] 2.54% | RAM network inhibition [7] 2.91%

O=C1CC(c2ccc(Cl)c(Cl)c2)CC(O)=C1C=NCCN1CCNCC1 (stereo unspecified)
inactive: growth inhibition [1] -11.8% | growth inhibition [2] -7.73% | viability increase [3] -1.07% | viability [4] 90.4% | viability [5] 96.6% | inhibition [6] 0.46% | RAM network inhibition [7] -1.78%
